Screens as filed in PubChem.
IDE cell inh = human IDE inhibitors in live cells, primary screen, fluorescence polarization, HEK cells, FAbetaB substrate. 320,000 compounds, 0.41% hits. inhibition, % at 5.59 µM. FAbetaB cleavage. AID 434962, 2010. Insulin-degrading enzyme (Homo sapiens), P14735;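 active = percent inhibition above the average of all tested compounds plus 3 SD, set per screening campaign, cut at about 16% in these data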;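 note: IDE supplied by intact live HEK cells; FP after avidin binding of uncleaved biotin substrate so inhibition keeps polarization high; 0% = DMSO wells and 100% = 60 µM reference IDE inhibitor Ii1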
Tb MetRS inh = T. brucei MetRS inhibitors, primary screen, biochemical, luminescence. inhibition, % at 11.9 µM. AID 624268, 2012. 360,000 compounds, 0.4% hits. methionyl-tRNA synthetase (Trypanosoma brucei brucei). purified T. brucei MetRS, ATP depletion, Kinase-Glo luminescence;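 active = inhibition above a per-plate cutoff of the control wells' mean inhibition plus 3 SD, cut at about 5.5% in these data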;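 note: 0% = DMSO wells median and 100% = median of wells with control inhibitor compound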
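assay system = parasite MetRS enzyme | timing = 15 min preincubation, 2 h reaction, all 25 °C | evaluation = percent inhibition relative to median high and low control wells | medium = HEPES buffer containing pyrophosphatase, BSA, spermine, DTT | compound = single dose, 11.9 µM final nominal, 0.9% final DMSO | detection = Kinase-Glo luminescence, ATP depletion format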
CR mimetic SO = reduction of superoxide in aged yeast, primary screen, HTS. superoxide response (% of plate mean), % at 10 µM. 330,000 compounds, 0.18% hits. S. cerevisiae aged cells, superoxide DHE fluorescence; hits give low values;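 active = superoxide response under a set limit, about three screen SD below normal, cut at about 65% in these data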;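 note: yeast aged for seven days with compound at 30 °C before DHE staining; 100% = average MFI of all compound-treated wells on the plate with controls excluded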
HDAC3 inhib = HDAC3 deacetylase inhibitors, primary screen, biochemical, fluorescence, cell-free homogeneous; AID 2718, 2010; recombinant HDAC3, fluorogenic peptide/trypsin coupled; 320,000 compounds, 0.15% hits; inhibition, % at 8.3 µM; in the data active = inhibition above about 26%, passing the limit was not always enough
Target sequence (O15379 whole entry, looked up): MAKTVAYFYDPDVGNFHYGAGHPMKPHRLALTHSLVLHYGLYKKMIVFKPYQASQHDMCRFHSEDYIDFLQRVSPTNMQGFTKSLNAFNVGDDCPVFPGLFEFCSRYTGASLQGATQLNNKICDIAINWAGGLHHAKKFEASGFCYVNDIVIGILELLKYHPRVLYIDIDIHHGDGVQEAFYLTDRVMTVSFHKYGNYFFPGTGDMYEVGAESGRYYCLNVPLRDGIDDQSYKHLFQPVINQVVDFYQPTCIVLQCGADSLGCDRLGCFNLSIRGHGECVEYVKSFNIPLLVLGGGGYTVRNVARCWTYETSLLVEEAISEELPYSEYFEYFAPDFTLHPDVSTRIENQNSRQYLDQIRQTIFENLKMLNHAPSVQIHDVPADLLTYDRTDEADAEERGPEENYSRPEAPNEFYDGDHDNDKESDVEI
Efflux pump inh = inhibitors of Candida efflux pumps in yeast, primary screen, S. cerevisiae, Nile Red, multiplex | S. cerevisiae Candida pump triplex | inhibition, % at 10 µM | 330,000 compounds, 0.44% hits | AID 485275, 2010;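 active = plate passing quality check with inhibition over a set limit, or well fluorescence over plate mean plus 4 SD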;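 note: Nile Red retained in pooled yeast measured as flow cytometry median fluorescence; 0% = buffer negative control and 100% = Enniatin B positive control; higher means more Nile Red kept so more efflux inhibition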
IDE cell activ = human IDE activators in live cells, primary screen, fluorescence polarization, HEK cells, FAbeta-B substrate; Insulin-degrading enzyme (Homo sapiens), P14735; activation, % at 5.96 µM; FAbeta-B cleavage; 0% vehicle, 100% cell-free pure enzyme wells; 340,000 compounds, 0.073% hits;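 active = activation above the mean of all tested compounds plus 3 SD, set per screening campaign, cut at about 17% in these data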
Cmpd fluor yeast = compound fluorescence in yeast efflux pump counter-screen; fluorescence ratio to DMSO, % at 10 µM; 1,700 compounds, 4% hits; AID 588517; shares compounds with Efflux pump inh; S. cerevisiae AD/pABC3, flow cytometry;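 active = fluorescence ratio to DMSO above its plate's cutoff, the plate mean ratio plus 5 SD, cut at about 210% in these data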;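 note: unstained yeast with no Nile Red so the signal is compound autofluorescence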
Mdr1 pump inh = inhibitors of Candida albicans Mdr1 efflux, confirmation, flow cytometry, singleplex, Cherry Pick1 set; S. cerevisiae AD/CaMDR1, Nile Red efflux; 1,700 compounds, 1% hits; shares compounds with Efflux pump inh; inhibition, % at 10 µM; in the data active = inhibition above about 26%;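 note: 0% = DMSO vehicle and 100% = reference inhibitor; higher means more Nile Red retained so more efflux inhibition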
CaCdr2 efflux inh = inhibitors of Candida albicans Cdr2 efflux pump, confirmation, S. cerevisiae AD/CaCDR2, flow cytometry, cherry pick 1, singleplex; shares compounds with Efflux pump inh; Nile Red retention; Nile Red retention ratio vs DMSO, % at 10 µM; 1,700 compounds, 4% hits; AID 588520, 2011; in the data active = Nile Red retention ratio vs DMSO above about 190%;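 note: higher ratio means more blocking of Cdr2 efflux of the dye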
CaCdr1 efflux inh = inhibitors of Candida albicans Cdr1 efflux pump, confirmation, S. cerevisiae AD/CaCDR1, flow cytometry, cherry pick 1, singleplex | 1,700 compounds, 1% hits | inhibition, % at 10 µM | shares compounds with Efflux pump inh | Nile Red efflux;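 active = inhibition above the screen-wide mean plus twice its standard deviation, cut at about 32% in these data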
Active calls of the source: *; ? = inconclusive; · = not tested or not shown. An excerpt weighted towards active compounds, which were near 1.4% of everything screened.

SMILES	IDE cell inh	Tb MetRS inh	CR mimetic SO	HDAC3 inhib	Efflux pump inh	IDE cell activ	Cmpd fluor yeast	Mdr1 pump inh	CaCdr2 efflux inh	CaCdr1 efflux inh
Cc1ccc(O)c(C(=O)c2cnc3c(c2)CN(CCC(C)C)C(=O)N3)c1	-7	0	106	1	0.6*	0	107	0	104	0
COCc1cc(C)nc(N2CCNCC2)c1C#N	0	0	112	5	0	3	·	·	·	·
O=C(COc1ccc(Cl)cc1Cl)NC1CCSC1=O (stereo unspecified)	1	2	101	7	1.7*	0	98	0	106	0
COCCNC(=O)/C(C#N)=C\c1ccc(CNS(=O)(=O)c2ccccc2)o1	-2	-1	88	0	0	5	·	·	·	·
Cc1ccc(F)c(CNC(=O)C2CCC(=O)N(Cc3ccccn3)C2)c1F (stereo unspecified)	6	-1	97	0	0	2	·	·	·	·
CN(Cc1nc2ccccc2n1C)C(=O)c1ccco1	1	0	85	2	0	2	·	·	·	·
O=C(CCN1CCCCCC1)Nc1ccc2c(c1)OCCO2	-1	1	98	3	0.6*	4	101	0	104	0
O=C(NC1CCCCC1)C1CCN(C(=O)c2ccc(Cl)cc2)CC1	7	1	94	-3	0	1	·	·	·	·
Cc1cc(NC(=O)c2cccc(S(=O)(=O)Nc3cccc(C(=O)O)c3)c2)no1	-3	0	97	5	0	-7	·	·	·	·
O=C(NCCN1CCOCC1)C1(C(F)(F)F)C/C(=C\Cc2ccccc2)CCCO1 (stereo unspecified)	4	0	95	-4	0	2	·	·	·	·
CCN(CC)c1ccc(/C=c2\sc3nnc(-c4ccccc4Cl)n3c2=O)cc1	3	-2	104	?	0.7*	-5	271*	1	175	1
CC(C)OC(=O)c1ccc(COC(=O)c2cccc(-c3nnc(-c4ccccc4)o3)c2)cc1	-3	-1	105	-4	7.6*	11	112	0	101	0
O=C(/C=C/c1cccs1)N1CCC2(CC1)Oc1ccc(Cl)cc1C(=O)C21CC(c2ccc(Cl)cc2)=NO1 (stereo unspecified)	-3	0	101	?	0	6	·	·	·	·
Cc1cc2c([nH]c3ccccc32)c(C)n1	3	-1	103	-104	0	3	·	·	·	·
Cc1ccc(N=C2NC(=O)/C(=C\c3cccs3)S2)cc1C	-4	0	134	-3	6.8*	-4	101	0	134	0
O=C(Oc1c(-c2ccccc2)c(=O)n2c3c(cccc13)CC2)c1ccc(Cl)cc1	2	0	112	-9	0	4	97	0	97	0
CC(Oc1ccc(Cl)cc1Cl)c1nc(-c2ccc(NC(=O)c3ccco3)cc2)no1 (stereo unspecified)	-2	0	121	-1	0	-1	·	·	·	·
CCCN(Cc1cc2cc(C)ccc2[nH]c1=O)C(=O)c1cccc([N+](=O)[O-])c1	8	0	82	1	0	4	·	·	·	·
